High-throughput results deposited in PubChem BioAssay by several laboratories.
Rows were chosen to be rich in hits. Some 3.8% of all compounds tested hit in one or more screens of this group.
ANO1 block – inhibitors of mouse TMEM16A calcium-activated chloride channel. Q8BHY3. HEK293 TMEM16A/YFP iodide influx fluorescence, ionomycin. normalized B-score (activity score, 25-100; higher = stronger inhibition) at 10 µM. actives 1.2% (n = 310,000);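 active = ratio plate-corrected score three or more library SD toward inhibition, starting fluorescence score within five deviations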;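 also: score derived from kinetic fluorescence span divided by baseline fluorescence per well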
Beta cell apopt – beta cell apoptosis inhibition; INS-1E cytokine-induced death, ATP luminescence, 48 h; percent of positive-control rescue, neutral wells zero; protection from apoptosis, % (no concentration beside the values); actives 0.8% (n = 300,000);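 active = Every replicate reaches about 75%, or at least half do and their mean reaches it too, limit read from the data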;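 also: 0% = cytokine-treated negative control wells and 100% = positive control rescue; higher means more ATP so stronger rescue from cytokine killing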
CSC inhib – blocks cancer stem cells | actives 1.1% (n = 300,000) | cancer stem cell-like cells viability, luminescence | inhibition, % at 7.5 µM | AID 2717; in the data active = inhibition above about 75%; tested in HMLE shEcad cells
MC4R barr agon – agonists of human melanocortin 4 receptor (MC4R) beta-arrestin; activation, % at 8.9 µM; U2OS MC4R beta-arrestin complementation, luminescence; percent of melanotan II response, DMSO zero; P32245; AID 540308; actives 0.98% (n = 360,000);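 active = activation above a per-plate cutoff, the mean activation of sample wells on that plate plus 3 SD, cut at about 8% in these data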
MC4R antagonist – blocks human MC4R cAMP signaling; P32245; actives 0.48% (n = 360,000); AID 540295; inhibition, % at 6.5 µM; MC4R-expressing cells, MTII-stimulated cAMP, LANCE TR-FRET;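 active = inhibition above its plate's cutoff, the mean of tested wells on that plate plus 3 SD, cut at about 29% in these data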;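 also: 0% = Melanotan II alone and 100% = Melanotan II plus saturating MCL0020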
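System: U2OS cells stably expressing human melanocortin 4 receptor (MC4R). Reagent: Melanotan II challenge after compound preincubation. Doses: 6.5 µM. Times: 30-min compound, 1-h challenge, 1-h detection, room temperature. Measured by: TR-FRET with Eu-cAMP and labeled anti-cAMP, 671 nm. Replicates: singlicate.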
ANO1 activ – activators or potentiators of mouse TMEM16A chloride channel; Q8BHY3; HEK293 TMEM16A/YFP-H148Q/I152L, iodide quench fluorescence; active compounds read low; B-score at 10 µM; actives 0.3% (n = 340,000); AID 623877;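 active = fluorescence-ratio B-score plate-corrected deviation score at least 3 library SD below zero, with starting fluorescence score within 5 deviations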;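 also: channel opened by trigger with iodide after compound preincubation; score built on the fluorescence ratio of max minus min over baseline; more negative score means more quench and so TMEM16A activation or potentiation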
* hit, by the source's call.

What do the screens show for `Cc1[nH]n(-c2ccc([N+](=O)[O-])cc2)c(=O)c1C=NCCc1c[nH]c2ccccc12`?
ANO1 block: inactive; Beta cell apopt: 13.9; CSC inhib: 9.5; MC4R barr agon: 8.4*; MC4R antagonist: 5.1; ANO1 activ: inactive

Results for COc1ccc(/C=C/C(=O)NC(=S)Nc2ccccc2C(=O)NC2CCCCC2)cc1 ?
ANO1 block: inactive; Beta cell apopt: 78.6*; CSC inhib: 21.5; MC4R barr agon: 1.2; MC4R antagonist: 5.0; ANO1 activ: inactive

Results for CCN(CC)c1ccc(/C=C/c2nc3ccccc3s2)cc1 ?
ANO1 block: inactive; Beta cell apopt: -1.5; CSC inhib: 90.4*

What do the screens show for `Fc1ccc(NC(=S)Nc2cc(-c3ccccc3)[nH]n2)cc1Cl`?
ANO1 block: inactive; Beta cell apopt: 1.1; CSC inhib: 87.6*; MC4R barr agon: 3.8; MC4R antagonist: 24.4; ANO1 activ: inactive

What do the screens show for `CSc1ccc(-c2nc(CSCC(=O)NC3CC3)c(C)o2)cc1`?
ANO1 block: inactive; Beta cell apopt: -9.8; CSC inhib: -8.8; MC4R barr agon: -0.6; MC4R antagonist: -3.0; ANO1 activ: inactive

Results for O=C(CN1CCCCCC1)Nc1ccc(Cl)cn1 ?
ANO1 block: inactive; Beta cell apopt: -2.6; CSC inhib: 24.7; MC4R barr agon: -0.2; MC4R antagonist: 0.1; ANO1 activ: inactive

Results for O=S(=O)(C/C(=C/CO)S(=O)(=O)c1ccccc1)c1ccccc1 ?
ANO1 block: inactive; Beta cell apopt: 90.3*; CSC inhib: 3.1; MC4R barr agon: -2.0; MC4R antagonist: 3.0; ANO1 activ: inactive

Results for CCC(C)Sc1ccc([C@H]2N[C@@](Cc3ccccc3)(C(=O)OC)[C@H]3C(=O)N(C)C(=O)[C@@H]23)cc1 (stereo partly specified) ?
ANO1 block: inactive; Beta cell apopt: 10.0; CSC inhib: 39.5; MC4R barr agon: 0.2; MC4R antagonist: 6.5; ANO1 activ: inactive

What do the screens show for `CCc1ccc(-n2c(C)cc(/C=N/NC(=O)c3ccncc3)c2C)cc1`?
ANO1 block: inactive; Beta cell apopt: 106.4*; CSC inhib: -0.2; MC4R barr agon: -0.2; MC4R antagonist: 2.2; ANO1 activ: inactive

How did COc1ccc(N2CCN(C(=O)C3CCCN(S(=O)(=O)c4ccc5c(c4)oc(=O)n5C)C3)CC2)cc1 (stereo unspecified) do in these assays?
ANO1 block: inactive; Beta cell apopt: 15.3; CSC inhib: 0.8; MC4R barr agon: 0.1; MC4R antagonist: 10.9; ANO1 activ: inactive

Results for COc1ccc(NS(=O)(=O)c2cccc(C(=O)O)c2)cc1S(=O)(=O)N1CCOCC1 ?
Beta cell apopt: -6.4; CSC inhib: -0.3; MC4R barr agon: -3.0; MC4R antagonist: -3.8; ANO1 activ: inactive

Results for Cc1ccc(N(C(=O)CNC(=O)c2ccco2)C(C(=O)NC2CCCCC2)c2ccncc2)cc1F (stereo unspecified) ?
ANO1 block: inactive; Beta cell apopt: -0.6; MC4R barr agon: -1.6; MC4R antagonist: 17.4; ANO1 activ: inactive

Results for O=C(Nc1ccc(C(=O)NCC2CCN(Cc3ccccc3F)CC2)cc1)C1=CSCCO1 ?
ANO1 block: inactive; Beta cell apopt: -2.4; CSC inhib: -4.8; MC4R barr agon: -2.5; MC4R antagonist: 1.5; ANO1 activ: inactive

What do the screens show for `O=S(=O)(Nc1cccc(Cl)c1)c1ccc(-n2cccn2)cc1`?
ANO1 block: inactive; Beta cell apopt: -6.5; CSC inhib: 6.4; MC4R barr agon: 3.0; MC4R antagonist: -0.6; ANO1 activ: inactive

Results for O=C(Nc1cccc(Cl)c1)c1cccc(Oc2ccc([N+](=O)[O-])cc2Cl)c1 ?
ANO1 block: inactive; Beta cell apopt: 0.9; CSC inhib: 63.1; MC4R barr agon: -0.9; MC4R antagonist: -0.3; ANO1 activ: inactive

Results for O=C(CCCOC(=O)c1cccnc1Cl)c1ccc(Br)cc1 ?
Beta cell apopt: 1.4; CSC inhib: -1.5; MC4R barr agon: 0.1; MC4R antagonist: 2.9; ANO1 activ: inactive

What do the screens show for `O=[N+]([O-])c1ccccc1CN1CCN(Cc2c[nH]c3ccccc23)CC1`?
ANO1 block: inactive; Beta cell apopt: 116.1*; CSC inhib: -6.8

How did Cc1ccc(-c2nc(N/N=C/c3cccc([N+](=O)[O-])c3)c3ccccc3n2)cc1 do in these assays?
ANO1 block: inactive; Beta cell apopt: 0.0; CSC inhib: 62.0; MC4R barr agon: 0.6; MC4R antagonist: 7.9; ANO1 activ: inactive
